Results reported in ChEMBL document CHEMBL1139935, “Discovery of novel indazole-linked triazoles as antifungal agents” (2007).
Converted amounts (≈) assume the structure as drawn.

Key:
[1] = tested on: Candida albicans; test: Antifungal activity against Candida albicans ATCC 36082 by broth microdilution assay; assay type: functional
[2] = tested on: Nakaseomyces glabratus; test: Antifungal activity against Candida glabrata ATCC 34138 by broth microdilution assay; assay type: functional
[3] = tested on: Pichia kudriavzevii; test: Antifungal activity against Candida krusei ATCC 6528 by broth microdilution assay; assay type: functional
[4] = tested on: Clavispora lusitaniae; test: Antifungal activity against Candida lusitaniae ATCC 42720 by broth microdilution assay; assay type: functional
[5] = tested on: Candida tropicalis; test: Antifungal activity against Candida tropicalis ATCC 750 by broth microdilution assay; assay type: functional
[6] = tested on: Candida parapsilosis; test: Antifungal activity against Candida parapsilosis ATCC 21019 by broth microdilution assay; assay type: functional; settings: Lodderomyces parapsilosis
[7] = tested on: Aspergillus fumigatus; test: Antifungal activity against Aspergillus fumigatus ATCC 16424 by broth microdilution assay; assay type: functional
[8] = tested on: Aspergillus flavus; test: Antifungal activity against Aspergillus flavus ATCC MYA-1004 by broth microdilution assay; assay type: functional
[9] = tested on: Aspergillus terreus; test: Antifungal activity against Aspergillus terreus ATCC 28301 by broth microdilution assay; assay type: functional
[10] = tested on: Aspergillus niger; test: Antifungal activity against Aspergillus niger ATCC 9042 by broth microdilution assay; assay type: functional
[11] = tested on: HepG2; test: Cytotoxicity against human HepG2 cells at 50 uM by neutral red uptake assay; assay type: functional
[12] = tested on: Cryptococcus neoformans; test: Antifungal activity against Cryptococcus neoformans ATCC 24065 by broth microdilution assay
[13] = tested on: HepG2; test: Cytotoxicity against human HepG2 cells by neutral red uptake assay; assay type: functional
Method in brief: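 Human hepatoma HepG2 cells; neutral red uptake read-out following a previously described protocol; the value is the CC50 (concentration giving half-maximal cytotoxicity); ketoconazole served as reference agent.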

[14] = tested on: Candida albicans; test: Antifungal activity against systemic Candida albicans ATCC 36082 infection model in ICR mouse assessed as survival at 20 mg/kg, po; assay type: functional
Method in brief: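 C. albicans ATCC 36082 given systemically, about 5 × 10⁵ cells per animal. Oral dosing at 20 mg/kg once daily started 2 h post-infection and continued for 7 consecutive days. Read-out was mean survival days, compared against an untreated infected control group.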

MIC80 [1] | MIC80 [2] | MIC80 [3] | MIC80 [4] | MIC80 [5] | MIC80 [6] | MIC80 [7] | MIC80 [8] | MIC80 [9] | MIC80 [10] | MIC80 [12] | SMILES | inhibition at 50 µM [11] | CC50 [13] | Survival [14]
≤ 0.015 µg/mL | 8 µg/mL (≈ 19.9 µM) | 1 µg/mL (≈ 2.49 µM) | 0.125 µg/mL (≈ 0.311 µM) | 1 µg/mL (≈ 2.49 µM) | 0.25 µg/mL (≈ 0.623 µM) | 16 µg/mL (≈ 39.9 µM) | > 16 µg/mL | > 16 µg/mL | > 16 µg/mL | 0.125 µg/mL (≈ 0.311 µM) | Cc1nn([C@H](C)[C@](O)(Cn2cncn2)c2ccc(F)cc2F)c2cccc(F)c12 | 8.1% |  | 
≤ 0.015 µg/mL | 8 µg/mL (≈ 17.7 µM) | 4 µg/mL (≈ 8.86 µM) | 0.25 µg/mL (≈ 0.554 µM) | > 8 µg/mL | 1 µg/mL (≈ 2.22 µM) | > 16 µg/mL | > 16 µg/mL | > 16 µg/mL | > 16 µg/mL | 1 µg/mL (≈ 2.22 µM) | Cc1nn([C@H](C)[C@](O)(Cn2cncn2)c2ccc(F)cc2F)c2ccc(C(F)(F)F)cc12 | 2.9% |  | 

SMILES | MIC80 [1] | MIC80 [2] | MIC80 [3] | MIC80 [4] | MIC80 [5] | MIC80 [6] | MIC80 [7] | MIC80 [8] | MIC80 [9] | MIC80 [10] | MIC80 [12] | inhibition at 50 µM [11] | CC50 [13] | Survival [14]
C[C@@H](n1cc2cc(Br)ccc2n1)[C@](O)(Cn1cncn1)c1ccc(F)cc1F | ≤ 0.015 µg/mL | 2 µg/mL (≈ 4.46 µM) | 0.125 µg/mL (≈ 0.279 µM) | ≤ 0.015 µg/mL | ≤ 0.015 µg/mL | ≤ 0.015 µg/mL | 0.25 µg/mL (≈ 0.558 µM) | 0.5 µg/mL (≈ 1.12 µM) | 0.5 µg/mL (≈ 1.12 µM) | 1 µg/mL (≈ 2.23 µM) | ≤ 0.015 µg/mL |  | 141 µM | 13.5 days
